According to the EternaBench riboswitch data:

Test system: MS2 coat protein
Assay: apparent Kd, MS2 coat protein; higher = weaker binding; RNA-MaP array; FMN 200 µM where present
How it was run: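 Two titrations, one without ligand and one with constant ligand, were run with SNAP-549-labelled MS2 coat protein from 0.7 or 1.5 nM, doubling to 3 µM. The targets were designs transcribed by stalled E. coli RNA polymerase on Illumina sequencing-chip clusters, in 100 mM Tris-HCl pH 7.5, 80 mM KCl, 4 mM MgCl2, BSA, DTT, yeast tRNA and Tween-20. The apparent Kd is the median of filtered per-cluster binding-curve fits, with green signal normalised to red-channel RNA signal and control-cluster median Fmax.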

[1] = designed as: ON switch for flavin mononucleotide, no ligand
[2] = ligand present: flavin mononucleotide, designed as: ON switch for flavin mononucleotide
[3] = designed as: OFF switch for flavin mononucleotide, no ligand
[4] = ligand present: flavin mononucleotide, designed as: OFF switch for flavin mononucleotide

Row | Sequence | apparent Kd [1] | apparent Kd [2] | apparent Kd [3] | apparent Kd [4]
1 | UGUGUUAUCGGAGGAUAUCGAUAUCAAACAUGAGGAUCACCCAUGUUGAGGAUCACCCAUGUCUACGAGAAGGCCGGCGUACUC | 45.2 nM | 50.6 nM | – | –
2 | GUCAGCUCGUGAGGAUAUACCACACUGCUUCGGCAGUGUAUUAAGAUCACAUGAGGAUCACCCAUGUAGAAGGCACGAGCUGAU | – | – | 6.32 nM | 34.2 nM
3 | GUGCUGCAACGGUGCACGAGACAUGAGGAUCACCCAUGUGACAGAAGGGACUUGUUAAAGGUAGGUCAGGAUAUGUCUUAAAAG | 191 nM | 53.1 nM | – | –
4 | GGGCCACAUGAGGAUCACCCAUGUAAGGAUAUGCUAGGGAUGGAAAAAAUUUCGCUAGGCAGAAGGUACUAAAG | – | – | 32 nM | 55.6 nM
5 | UAAUAAUAAUAAUAAUGCUGACAUACAUGAGGAUCACCCAUGUAGGAUAUCGUCAGGAAUACUGACGAGAAGGACAUAGUCAGC | – | – | 15.4 nM | 17.4 nM
6 | GCACAUGAUACAGGAUAUGUAUUGGAAUAUAUAAUGAAUUAGAUGAAAUUGACAGAAGGGUAGACAUGAGGAUCACCCAUGUGC | – | – | 324 nM | 186 nM
7 | AAAACAUGAGGAUCACCCAUGUAAAGAUCGGUUGAUGAAGGUGAGGAUAUACAAAACUUUAUGGAGUAGAAGGCACUGGGUUGA | 109 nM | 59.3 nM | – | –
8 | AAAAAACAUGAGGAUCACCCAUGUGAGGAUAUCUGUAUUCAAUCCUCGGAUUGAAUACAGAGAAGGCACAUGGG | – | – | 26.6 nM | 26.9 nM
9 | UCGAACUUUCAUGAAAUUCGCACAUGAGGAUCACCCAUGUACGAGGAUAUGUACUUAAACGGCUAACAGAAGGCGUACUGGGCA | – | – | 105 nM | 71.8 nM
10 | UGCAGACAUGAGGAUCACCCAUGUCAGGAUAUUGGACUAUGCAAUGUAUUGUUAGUACCAAGAAGGGACCCGUC | – | – | 31.8 nM | 27.2 nM
11 | AUAGCUCUCUAGAAGGUCCAACCAGUAUUCCAUCAGGUAAAUACGGUAGGGAGGAUAUGGGACAUGAGGAUCACCCAUGUGUAG | 42.2 nM | 25.2 nM | – | –
12 | UCGCUGCGAGGAUAUACAUGAGGAUCACCCAUGUACGGGUCCGGGUCUUAGUUGAUUGGUAGAAGGCGCAGUGA | – | – | 106 nM | 212 nM
13 | AAAAAAAAAACUCAGGAUAUAGAUAAUUGAACAUGAGGAUCACCCAUGUAGUGAAAAAAAAAAAAUUAGAAGGGAGGAAAAAAAAA | 67.8 nM | 58.8 nM | – | –
14 | GAUCGUAUCCUAGGAUAUUCAUAAAACAUGAGGAUCACCCAUGUUAACUUGGGAGAAGGAGGAUACGAUCAACAGCGAAAGCUG | 7.35 nM | 5.09 nM | – | –
15 | CAGGAUAGAGGAUAUACAUAGAUACAGAUUCAUGUAAUCCUACAUGAGGAUCACCCAUGUAGAAGGCUAUCCUG | – | – | 14.9 nM | 64.9 nM
16 | UUAGAGGAUUAAGGAUAUGCAGAGAGAUUAUGCGCGUCGCGCACAUGAGGAUCACCCAUGUAAGAGCAGAAGGUAACUAUGAUC | – | – | 22.8 nM | 16.4 nM
17 | AAAAUGUAAGGAUAUGGCCGGGACCCAGGGUUUGGACCCGGCUAGAAGGUACAUGAGGAUCACCCAUGUAAGAA | – | – | 16.4 nM | 23 nM
18 | ACAUAGCGAGGAUAUACAUGAGGAUCACCCAUGUGGUGGCGGUUACGGUAGGACUAGUGUAGAAGGUGCCAUGG | – | – | 418 nM | 424 nM
19 | CCCGAGUUAGGAUAUCGGACUGGCCCGCACAGGCUAGCAAUUGAGAAGGAACAUGAGGAUCACCCAUGUGAGUA | – | – | 24.2 nM | 61.6 nM
20 | AAAAAACAUGAGGAUCACCCAUGUCAAAAGACGUGAGGAUAUGUACAGACUUCGGUCUGUACAGAAGGCAUGUCAA | 30.1 nM | 16.5 nM | – | –
21 | GCGUUCUUGUAGAAGGUACAUACGACAUCUUAUAAACGCAUGACACAUGAGGAUCACCCAUGUUGUAAGGAUAUACAUGAACGC | 8.88 nM | 8.05 nM | – | –
22 | AUAGCUCUCUAGAAGGACCAAGCAGUAUACCAUCAGGUAUAUACGCUAGGUAGGAUAUGGGACAUGAGGAUCACCCAUGUGUAG | 53.9 nM | 33.9 nM | – | –
23 | AAAUAGCGAGGAUAUACAUGAGGAUCACCCAUGUGGACUGAUGUCGCAUGUUUCAGUGGUAGAAGGUGCUCAAA | – | – | 136 nM | 299 nM
24 | CCCAAACUUGGGCUUGGCGGUGCAUAGGAUAUCCUUGGACAUGAGGAUCACCCAUGUACAACUGUGGAGAAGGGUGCAGGGCCU | 31.2 nM | 8.61 nM | – | –

Row | Sequence | apparent Kd [1] | apparent Kd [2] | apparent Kd [3] | apparent Kd [4]
25 | GAUCACUGAGGAUAUACACAGAUACAAAGUAUCUGAGCGUGACAUGAGGAUCACCCAUGUAGAAGGCAGAGGUC | – | – | 190 nM | 769 nM
26 | GUAAAUCAUGUAGGAUAUGCAUGGCGAAGCUACGCAGAAGGACAUGAGGAUCACCCAUGUUAAAGCUACCGAGUUCGGUGGCAA | – | – | 133 nM | 162 nM
27 | AAUUAACAUGAGGAUCACCCAUGUCGUAUUAUGGGAGGAUAUACGUGGACCGUAGUCCGCGUAGAAGGCCUAAUUA | 36.6 nM | 18 nM | – | –
28 | CCAUAAAAGAUCCAAUUUUACAACAUGAGGAUCACCCAUGUGCAGGAUAUCGUGAAAGUAAAAUACGAGAAGGGCAAGAACUGC | – | – | 265 nM | 246 nM
29 | GCUCGGCCAAAAUAAAACGACGCGAAGGAUAUACACCUGGGUACUCCUACAUGAGGAUCACCCAUGUAGAAGGUCGCGGGCUUG | – | – | 45 nM | 46.4 nM
30 | CAGUACUGAGGAUAUACAUGAGGAUCACCCAUGUAAAAAACCUACGAAAGUAGGACAUGUAGAAGGCAGUACUG | – | – | 24.2 nM | 76.7 nM
31 | ACAUUGUUAGGAUAUGCUGCUCGUCACUUGCGUGAUGAGUAGCAGAAGGAACAUGAGGAUCACCCAUGUAAAGA | – | – | 33.7 nM | 56.1 nM
32 | GGGUACAUCGGAGGAUAUCAUGUAAAUACAUGAGGAUCACCCAUGUCGAUGGAGACAUCGGACAUUGAGAAGGCCGAUGUACCG | 29.2 nM | 5.79 nM | – | –
33 | GGAUAGUGAGGAUAUCGAUGUUAGGAGGAGUAGAUAGGAGGCGAGAAGGCACAUGAGGAUCACCCAUGUAUGGA | – | – | 58.7 nM | 45.5 nM
34 | AUGCUUCUCUCAGGAUAUUACAACAUGAGGAUCACCCAUGUACAUGACAUGACGAUCACGCAUGUUAAGAAGGGAGAGAAGCAU | – | – | 718 nM | 583 nM
35 | GUAAAUGGUAUGGCUUCGACCACACAGGAUAUGAAAAUGUACAUGAGGAUCACCCAUGUUCUGAAUCAGAAGGGUGAUGGACGG | 20.7 nM | 6.74 nM | – | –
36 | CCCUCACAUGAGGAUCACCCAUGUCAGGAUAUCUAGUCAGACAGUGUAGCACUGCUGAAGAGAAGGGACGUAAA | – | – | 16.9 nM | 19.4 nM
37 | CUGUGACGGUGCGCAAGUGGACGGAGAAGGGACACAUGAGGAUCACCCAUGUGGGCCUGCUAUUGUCAGGAUAUCCGUUCGUAC | – | – | 6.26 nM | 6.62 nM
38 | GCAUUGAUAGCAGGAUAUAUGUUUCCUACAUGAGGAUCACCCAUGUAGGUGAUCAGCCGAGAAAAGUAGAAGGGCUAUCAAUGC | 15.6 nM | 14.1 nM | – | –
39 | GUCAGCUCGUGAGGAUAUACAACACUGCUUCGGCAGUGUAUUAAGAUCACAUGAGGAUCACCCAUGUAGAAGGCAUGAGCUGAU | – | – | 14.9 nM | 297 nM
40 | ACAUGCGGAUGAGGAUAUUCAUCCAUGAGGAUAGAAGAAGGCAUACAUGAGGAUCACCCAUGUAUACACAUGAGGAUCCCUUAU | – | – | 59 nM | 137 nM
41 | AGCUAGUACCGAGGAUAUACGUACAUGAGGAUCACCCAUGUAUACAUGAAUUAAUGAGACUACAUGUAGAAGGCGGUACUAGCA | 51.4 nM | 14.2 nM | – | –
42 | CAGGUAGACUGAGGAUAUACAUACCAUCAGCUAGUCUAUCUAGCUGUCACAUGAGGAUCACCCAUGUAGAAGGCAGUCUGCCUG | – | – | 30.5 nM | 122 nM
43 | AGAAAACAUGAGGAUCACCCAUGUAGAAAUAUGGGAGGAUAUACAAAGACGAAAGUCGAGGUAGAAGGCCUAAAGA | 100 nM | 23.4 nM | – | –
44 | CACGUACAUGAGGAUCACCCAUGUUAGGAUAUGCCGGGUAAGAGAAAACUAAAAAUCCGUAGAAGGGACGAAAC | – | – | 34.1 nM | 33.8 nM
45 | AGCUGUGGCCGAGGAUAUACAUUCCUAAUCCAUUGCAAAUAGCGAUGGACAUGAGGAUCACCCAUGUAGAAGGCGGUCUCAGCA | – | – | 561 nM | 163 nM
46 | UUACUACAUGAGGAUCACCCAUGUCAGGAUAUUGUAUAUGCCUUGGAAUACGUGUUUACAAGAAGGGACUAUAU | – | – | 24.1 nM | 25.4 nM
47 | ACAUGCAUAGCGAUAUGAUCGAGAGAUCAUGUCGCUAAAGUUAGAAGGACAUGAGGAUCACCCAUGUAGGAUAUGGGAGCAUGA | 43.1 nM | 9.96 nM | – | –
48 | GUAGCAUACCGAGGAUAUUCUAACCGGAAACGGACAUGAGGAUCACCCAUGUGGCGAAAGCCUAGGGAGAAGGCGGAAUGCUAC | 10.5 nM | 11.6 nM | – | –
